ABCB1 block: blocks JC-1 efflux by human ABCB1 transporter | hit rate 0.067% among 190,000 | CCRF-Adr cells, flow cytometry | inhibition, % at 6.6 µM | P08183; in the data active means inhibition above about 40%;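 further: 0% = vehicle and 100% = reference inhibitor; higher value means more JC-1 retained so stronger ABCB1 efflux block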
Target sequence (P08183 whole entry, looked up): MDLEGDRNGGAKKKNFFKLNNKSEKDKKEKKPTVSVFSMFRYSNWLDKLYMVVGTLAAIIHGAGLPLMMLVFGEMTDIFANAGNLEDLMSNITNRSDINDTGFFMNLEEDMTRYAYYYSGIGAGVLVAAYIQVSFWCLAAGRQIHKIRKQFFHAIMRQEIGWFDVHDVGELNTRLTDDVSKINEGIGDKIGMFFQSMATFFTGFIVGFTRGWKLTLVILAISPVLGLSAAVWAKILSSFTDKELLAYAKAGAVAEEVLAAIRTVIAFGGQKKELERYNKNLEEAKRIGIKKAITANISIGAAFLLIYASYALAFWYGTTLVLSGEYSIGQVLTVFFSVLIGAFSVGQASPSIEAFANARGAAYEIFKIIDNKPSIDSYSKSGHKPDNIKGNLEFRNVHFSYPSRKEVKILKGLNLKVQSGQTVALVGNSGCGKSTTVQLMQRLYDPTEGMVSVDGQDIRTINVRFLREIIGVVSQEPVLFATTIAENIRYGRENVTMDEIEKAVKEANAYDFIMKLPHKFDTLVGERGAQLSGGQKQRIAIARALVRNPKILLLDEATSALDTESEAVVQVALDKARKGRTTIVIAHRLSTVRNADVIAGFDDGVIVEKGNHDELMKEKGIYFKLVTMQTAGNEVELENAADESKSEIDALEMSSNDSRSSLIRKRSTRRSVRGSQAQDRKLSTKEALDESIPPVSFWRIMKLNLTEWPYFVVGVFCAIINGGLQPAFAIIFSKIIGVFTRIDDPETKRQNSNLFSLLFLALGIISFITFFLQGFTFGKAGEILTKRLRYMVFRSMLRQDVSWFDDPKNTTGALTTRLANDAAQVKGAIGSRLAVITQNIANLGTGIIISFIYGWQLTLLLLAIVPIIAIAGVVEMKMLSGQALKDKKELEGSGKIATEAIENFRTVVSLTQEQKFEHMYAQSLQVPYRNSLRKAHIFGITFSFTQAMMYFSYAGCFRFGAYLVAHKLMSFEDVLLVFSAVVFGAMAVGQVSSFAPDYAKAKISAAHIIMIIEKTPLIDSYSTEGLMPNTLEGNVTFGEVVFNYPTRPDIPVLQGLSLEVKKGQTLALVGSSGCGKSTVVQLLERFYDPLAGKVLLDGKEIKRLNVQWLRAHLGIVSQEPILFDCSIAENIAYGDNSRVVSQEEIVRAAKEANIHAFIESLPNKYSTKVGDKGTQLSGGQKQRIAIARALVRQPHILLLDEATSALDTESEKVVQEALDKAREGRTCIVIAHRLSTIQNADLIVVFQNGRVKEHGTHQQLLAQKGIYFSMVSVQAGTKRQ
FLuc inh counter: counter-screen for luciferase assay inhibitors: firefly luciferase inhibition; P08659; ATPLite firefly luciferase biochemical luminescence, 10 min; inhibition, % at 10 µM; hit rate 1.5% among 200,000; AID 1006;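 active means inhibition above about 50% when tested at 10 µM, limit read from the data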
FLuc stim CS: firefly luciferase counter-screen for stimulation assays; AID 1027; activation factor at 10 µM; 200,000 tested, under 10 active; ATPlite luciferase biochemical, luminescence, 10 min; 0 = ATP-free wells, 1 = DMSO control;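 active means luciferase activation factor, scaled between plate controls, of at least 2 with compound at 10 µM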
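System: cell-free luciferase reagent; medium: PBS as buffer for the ATP substrate; doses: test compounds dosed from 2 mM stocks in 100% DMSO; incubation: 10 min, room temperature; measured by: luminescence from luciferase reaction; read-out: luciferase activation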
ABCG2 inh: inhibitors of human ABCG2 transporter, ABCB1 counter-screen; inhibition, % at 6.6 µM; hit rate 0.1% among 190,000; Q9UNQ0; IgMXP3 cells, JC-1 efflux, flow cytometry;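 active means inhibition above 80%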;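 further: 0% = DMSO and 100% = nicardipine control wells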
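Test system: IgMXP3 cells (ABCG2) mixed with DDAO far-red-labelled CCRF-Adr cells (ABCB1). Reagent: JC-1 transporter substrate. Compound dosing: single test compound dose, 6.6 µM final. Times: 10 min compound exposure, 25 °C. Detection: flow cytometry of retained JC-1 fluorescence. Read-out basis: efflux inhibition in percent versus controls. Controls: nicardipine and DMSO wells.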
Diaph act CS: diaphorase activation or chemical reduction counter-screen | Diaphorase/resazurin coupled assay, resorufin fluorescence, 16 min; active compounds read high; 1 = vehicle wells, 0 = NADH-free wells | activation factor at 20 µM | hit rate 0.005% among 190,000;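 active means diaphorase activity raised at least twofold by the compound at 20 µM; inactive means activation factor below 2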
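Assay system: bacterial diaphorase enzyme (C. kluyveri) / Input: enzyme 0.07 U/mL final / Medium: 50 mM HEPES pH 7.4 with 4.542 mM MgCl2, 0.005% Tween 20 / Doses: single compound dose of 20 µM, 1% DMSO final / Incubation: 16 min enzyme reaction, ambient temperature / Signal: fluorescence, excitation 544 nm and emission 590 nm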
ABCB6 inh MLPCN: inhibitors of human ABC transporter ABCB6. hit rate 0.19% among 360,000. K562-ABCB6 porphyrin accumulation, flow cytometry, 1 h; active compounds read low. fluorescence ratio to DMSO, % at 10 µM;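 active means fluorescence ratio to DMSO below 75%, the collection mean minus 3 SD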;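 further: signal is porphyrin accumulated inside mitochondria; 100% equals median channel fluorescence of DMSO control wells; lower ratio means ABCB6 inhibition with less porphyrin fluorescence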
ABCB1 confirm: inhibits human ABCB1 efflux, confirmed at single point; shares compounds with ABCG2 inh; CCRF-Adr cells, JC-1 efflux, flow cytometry; AID 1451; inhibition, % at 6.6 µM; hit rate 7% among 270;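 active means inhibition of pump activity above 50%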;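 further: 0% = DMSO and 100% = nicardipine full pump inhibition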
ABCG2 single pt: inhibits human ABCG2 efflux, confirmed at single point; shares compounds with ABCG2 inh; IgMXP3 cells, JC-1 efflux, flow cytometry; inhibition, % at 6.6 µM; hit rate 6% among 270;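 active means inhibition above 50%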;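 further: 0% = DMSO wells and 100% = nicardipine pump inhibitor wells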
IgMXP3 autofluor: counter-screen for ABCG2 inhibitors: compound fluorescence in IgMXP3 cells; fluorescence at 6.6 µM; AID 1480; hit rate 30% among 270; shares compounds with ABCG2 inh; compound autofluorescence 488/530 nm, flow; active compounds read high;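 active means fluorescence in ABCG2-expressing cells above the plate's control-well mean plus 3 SD, cut at about 15 in these data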;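 further: median cell fluorescence with compound minus that of DMSO-treated control cells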
CCRF autofluor: counter-screen for ABCB1 inhibitors: compound fluorescence in CCRF-Adr cells | shares compounds with ABCG2 inh | compound autofluorescence 488/530 nm, flow cytometry; active compounds read high | fluorescence at 6.6 µM | hit rate 30% among 270 | AID 1483;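 active means fluorescence beyond the plate control mean plus 3 SD, with a fluorescence-to-maximum score over 2, cut at about 25 in these data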
* = called active by the depositor; i = inactive; . = no result shown; + = active, no number. Shown is part of a subset that was picked to be rich in hits.

SMILES | ABCB1 block | FLuc inh counter | FLuc stim CS | ABCG2 inh | Diaph act CS | ABCB6 inh MLPCN | ABCB1 confirm | ABCG2 single pt | IgMXP3 autofluor | CCRF autofluor
O=c1oc2ccccc2cc1-c1nc2c(s1)CCCC2 | 7 | 67* | 0.3 | 55 | 0.8 | 103 | 6 | 10 | 12 | 2
CN(CC(=O)Nc1cccnc1)S(=O)(=O)c1ccc(Br)cc1 | . | . | . | . | . | 99 | . | . | . | .
O=C(C1CCN(S(=O)(=O)c2ccccc2)CC1)N1CCC1 | . | . | . | . | . | 102 | . | . | . | .
COc1ccc([N+](=O)[O-])cc1NC(=O)C(C)Sc1ccc(C)cc1 (centres undefined) | 2 | 4 | 1 | 82* | 0.6 | 97 | 5 | 35 | 3.6 | 3.8
COCCN(Cc1nc2ccccc2c(=O)[nH]1)C(=O)COc1ccccc1-c1ccccc1 | . | . | . | . | . | 103 | . | . | . | .
COc1cc(CC(=O)OCC(=O)Nc2cc([N+](=O)[O-])ccc2Cl)cc(OC)c1OC | 3 | -2 | 1 | 81* | 0.9 | 98 | 3 | 41 | 21* | -1.6
O=C(COC(=O)c1ccccc1OCC(=O)Nc1ccc(Br)cc1)Nc1ccccc1 | 3 | -3 | 1 | 84* | 0.8 | 98 | 1 | 26 | -0.79 | -0.74
Cc1ccc(C(=O)NNC(=S)NC(=O)c2ccco2)cc1 | 0 | 4 | 1 | 2 | 0.6 | 98 | . | . | . | .
CCOc1cc(CNCCSc2nnnn2C)cc(Br)c1OCc1ccc(F)cc1 | 10 | -6 | 1.1 | 105* | 0.9 | 102 | 1 | 11 | -1.8 | 34*
Cc1cnc(C(=O)OCc2ccc(C#N)cc2)cn1 | . | . | . | . | . | 101 | . | . | . | .
CCOC(=O)Cc1csc(NC(=O)/C=C/c2ccc(OC)cc2)n1 | 0 | 76* | 0.2 | 5 | 1 | 102 | . | . | . | .
O=C(Nc1ccc(N2CCOCC2)cc1)c1cc2c(s1)CCCCC2 | 0 | 2 | 1 | 3 | 0.8 | 98 | . | . | . | .
CNc1nc2cc([N+](=O)[O-])c([N+](=O)[O-])cc2nc1NC | 0 | -2 | 1 | 124* | 0.9 | 97 | 48 | 69* | 21* | 30*
O=C(Nc1ccccc1C(=O)N/N=C/c1ccco1)c1ccc(F)cc1 | 0 | 80* | 0.2 | 0 | 0.9 | 97 | . | . | . | .
CCc1ccccc1N(C(=O)c1snc(C(N)=O)c1N)C(C(=O)NCC1CCCO1)c1ccc(C)o1 (centres undefined) | . | . | . | . | . | 95 | . | . | . | .
CCN1C(=O)[C@H]2[C@@H](c3ccc(-c4ccc(Cl)c(Cl)c4)cc3)N[C@@](Cc3ccccc3)(C(=O)OC)[C@H]2C1=O | . | . | . | . | . | 99 | . | . | . | .
COc1ccc(OC)c(C(=O)COC(=O)c2cccnc2Cl)c1 | 3 | 2 | 1 | 6 | 1 | 97 | . | . | . | .
Cc1c(C#N)c(NC(=O)CCl)n(Cc2ccc(F)cc2)c1C | 45* | 0 | 1 | 12 | 1 | 114 | 1 | 1 | 4.9 | 8.6
COC(=O)c1cc(NC(=O)c2ccccc2)c(=O)oc1/C=C/Nc1ccc(Oc2ccccc2)cc1 | 127* | -3 | 1 | 116* | 1 | i | 91* | -34 | 207* | 339*
COc1cccc(/C=C(/C(=O)OCC(=O)NC2CCCC(C)C2C)c2ccccc2)c1 (centres undefined) | 9 | -4 | 1 | 79 | 0.8 | 96 | 4 | 23 | -1.4 | -4
Cc1oc2c(C)c3oc(=O)c4c(c3cc2c1C)CCCC4 | 2 | -9 | 1.1 | 75 | 0.8 | 101 | 8 | 18 | 12 | 15
CCC(=O)Nc1cccc(C(=O)OCc2cccc([N+](=O)[O-])c2)c1 | 4 | -5 | 1 | 93* | 0.9 | 85 | 6 | 28 | 0.66 | -1.8
O=C(COc1ncnc2cc(Cl)ccc12)c1ccccc1 | . | . | . | . | . | 91 | . | . | . | .
CCOc1ccc(OCc2cccc(C(=O)N/N=C/c3cccnc3)c2)cc1 | 2 | 47 | 0.5 | 87* | 1 | 98 | -2 | 22 | 4.2 | 3.2
CC(C)C(N)c1csc(Nc2ccc(C(F)(F)F)cn2)n1 (centres undefined) | . | . | . | . | . | 103 | . | . | . | .
SMILES | ABCB1 block | FLuc inh counter | FLuc stim CS | ABCG2 inh | Diaph act CS | ABCB6 inh MLPCN | ABCB1 confirm | ABCG2 single pt | IgMXP3 autofluor | CCRF autofluor
Nc1ccc2nn(-c3ccc(F)cc3)nc2c1 | . | . | . | . | . | 102 | . | . | . | .
CCn1nc(C)c(CNC(=O)C2CCC(=O)N(Cc3ccc(Cl)cc3)C2)c1C (centres undefined) | . | . | . | . | . | 97 | . | . | . | .
CCOC(=O)c1sc(/N=C/c2ccc(O)cc2O)cc1C | -1 | 86* | 0.1 | -6 | 0.8 | 98 | . | . | . | .
COC(=O)c1sc2cc([N+](=O)[O-])cc(SCC(C)C)c2c1N | 61* | -3 | 1 | 154* | 0.7 | 373 | -2 | 22 | 46* | 112*
COc1ccc(CN2C(=O)c3ccccc3C2=O)cc1C(=O)Nc1ccccc1N1CCOCC1 | 43* | -2 | 1 | 39 | 0.8 | 88 | 72* | 43 | 1.4 | 12
O=C(/C=C/c1cccc([N+](=O)[O-])c1)Nc1cccc(NC(=O)c2cccs2)c1 | + | -1 | 1 | + | 0.9 | 98 | 13 | 31 | -0.59 | 0.66
Cc1ccccc1Cn1cc(S(=O)(=O)CC(=O)Nc2nccs2)c2ccccc21 | 9 | -6 | 1.1 | 83* | 0.7 | 94 | 7 | 14 | -1.1 | -2.1
CN(C)c1ccc(/C=C2\N=C(c3ccc(Cl)c([N+](=O)[O-])c3)NC2=O)cc1 | 83* | 16 | 0.8 | 83* | 1.2 | i | 4 | 5 | 75* | 94*
CN(C)S(=O)(=O)c1ccc(C(=O)Nc2nnc(SCC(=O)N3CCOCC3)s2)cc1 | . | . | . | . | . | 96 | . | . | . | .
